This is a sample that favours compounds with a hit; in the whole collection about 2.4% have one here.
EWS-Fli inh: EWS/Fli transcriptional activity inhibition. 350,000 tested, 0.67% active. inhibition, % at 12.6 µM. A673 NR0B1-luciferase reporter, viability-normalised;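 active = mean inhibition of at least 50% after viability correction, with every replicate also passing that limit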;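 also: firefly luciferase signal divided by Alamar Blue viability fluorescence both relative to DMSO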
LGR2 inh: Drosophila LGR2 receptor signaling inhibition. HEK293 LGR2, CRE-luciferase, bursicon-stimulated, 4 h. inhibition, % at 9.99 µM. 380,000 tested, 0.35% active;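 active = drop in luminescence signal, shown as inhibition above about 50% in the replicate tests, limit read from the data, passing the limit was not always enough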;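 also: agonist challenge used bursicon conditioned medium at about half maximal strength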
Ecoli rRNA inh: inhibitors of bacterial rRNA selective over humanized ribosomes. E. coli WT GFP vs humanized-ribosome RFP mutants, fluorescence, 24 h; active compounds read low; DMSO median 0, no signal -100. AID 720706. GFP signal change (wild-type ribosome), % (concentration not given with the values). 350,000 tested, 1.6% active;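 active = significant combined selectivity score with lowered wild-type GFP, culture density cut under 30%, mutant RFP and density less affected; inactive = any of these conditions unmet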
E-sel inducer: induces E-selectin expression in human endothelial cells | P16581 | HUVEC E-selectin immunofluorescence imaging; normalized: neutral wells 0, TNF-alpha wells 100 | activation, % at 7.58 µM | 260,000 tested, 0.37% active | AID 686992;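 active = mean E-selectin-positive cell signal at least 10% of the positive control, reached in at least 60% of replicates, without over 20% cell loss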
Target sequence (P16581 whole entry, looked up): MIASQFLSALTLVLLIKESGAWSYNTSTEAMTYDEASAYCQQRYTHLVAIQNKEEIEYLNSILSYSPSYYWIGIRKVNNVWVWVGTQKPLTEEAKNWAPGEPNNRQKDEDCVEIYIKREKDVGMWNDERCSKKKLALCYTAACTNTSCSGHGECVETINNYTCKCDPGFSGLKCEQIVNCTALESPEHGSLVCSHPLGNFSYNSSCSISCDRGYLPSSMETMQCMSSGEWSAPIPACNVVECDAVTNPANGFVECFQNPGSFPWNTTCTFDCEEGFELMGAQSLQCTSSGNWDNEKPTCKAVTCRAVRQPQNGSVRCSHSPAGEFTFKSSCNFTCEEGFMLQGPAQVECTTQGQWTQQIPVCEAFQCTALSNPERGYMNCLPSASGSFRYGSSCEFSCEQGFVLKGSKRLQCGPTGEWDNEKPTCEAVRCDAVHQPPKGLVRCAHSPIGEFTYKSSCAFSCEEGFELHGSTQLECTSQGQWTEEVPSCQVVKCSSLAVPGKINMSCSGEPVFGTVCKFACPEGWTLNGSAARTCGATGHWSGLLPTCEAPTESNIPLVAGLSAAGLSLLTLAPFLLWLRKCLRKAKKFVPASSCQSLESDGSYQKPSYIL
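System: HUVEC / Compound: single concentration / Signal: immunofluorescence imaging / Read-out: percent E-selectin-positive cells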
* marks the source's active call; other numbers are inactive results; u = inconclusive; x = no result shown; ! = not active in a repeat.

SMILES	EWS-Fli inh	LGR2 inh	Ecoli rRNA inh	E-sel inducer
Nc1ccc(-c2nc3cc(N)ccc3s2)cc1	38	34	-12	-2
Cc1ccc(CNC(=O)CN2C(=O)NC(C)(c3ccc(Cl)cc3)C2=O)cc1 (stereo unspecified)	2	-1	8	1
Cc1noc(C)c1NC(=O)Nc1ccc2c(c1)CC(=O)N([C@@H](C)CO)C[C@@H](C)[C@@H](CN(C)S(=O)(=O)c1ccccc1)O2	-8	3	1	-4
COc1ccc(-c2cc(=O)oc3cc(OCC(C)=O)ccc23)cc1	-18	-11	8	u
Cc1ccc(NC(=O)C(=O)Nc2ccccn2)cc1	u	93*	17	-1
Cc1ccc(C(=O)Nc2cccc(C(F)(F)F)c2)cc1NC(=O)c1c[nH]c2cc(C(F)(F)F)ccc2c1=O	-4	-1	4	0
O=C(Nc1cccc(Cl)c1)N1CCN(Cc2ccccc2)CC1	-97	-16	-29	0
N#Cc1c(N)n(C2OC(CO)C(O)C2O)c2ncnc(N)c12 (stereo unspecified)	27	91*	10	2
CCOC(=O)C1=C(C)Nc2ccccc2N=C1NC(=O)C(c1ccccc1)c1ccccc1	4	13	-21*	1
Cc1cccc(NC(=O)NCc2ccc3c(c2)cc(C)n3C)c1	-12	23	-21	56*
O=C(Nc1ccc(N2CCOCC2)cc1)c1ccc([N+](=O)[O-])o1	-8	-19	-19*	0
COc1ccc2nc(NC(=O)C3COc4ccccc4O3)sc2c1 (stereo unspecified)	-79	-10	-38	0
c1ccc(C(c2ccccc2)c2noc(CN3CCC(c4ccncc4)CC3)n2)cc1	10	18	-43*	2
CC1(C)CC(c2nc(-c3ccc([N+](=O)[O-])cc3)cs2)CCO1 (stereo unspecified)	3	0	-42*	0
Nc1ccc(N2CCOCC2)c(S(=O)(=O)Nc2cc(Cl)ccc2Cl)c1	0	15	-26*	0
Cc1cc(OC(C(=O)O)c2ccccc2)c2c(C)c(Cc3ccccc3)c(=O)oc2c1 (stereo unspecified)	8	-4	-24*	x
O=C(C[C@@H]1CC[C@@H](NC(=O)C2CCOCC2)[C@@H](CO)O1)NCc1ccncc1	-1	-1	3	-1
CC(C)C#Cc1ccc([C@@H]2[C@H](CO)N3CCCCN(S(=O)(=O)Cc4ccccc4)C[C@@H]23)cc1	15	22	-42*	-1
COc1ccc(-n2c(-c3cc(-c4ccccc4)sc3N)n[nH]c2=S)cc1	8	0	-9	0
COc1ccc2c3c(n(C)c2c1)[C@H](CO)N(Cc1nccs1)CC31CN(C(C)=O)C1	7	-1	4	0
C[C@H]1CN([C@@H](C)CO)C(=O)Cc2cc(NS(=O)(=O)c3cn(C)cn3)ccc2O[C@@H]1CN(C)CC1CC1	-9	7	1	0
Cc1cccc(OCc2nnc(SCC(=O)Nc3ccc(C)c(C)c3)o2)c1	1	0	-16	x
O=S(=O)(Nc1ccc(N2CCCCC2)cc1)c1ccc(F)cc1	4	-25	-36*	1
C=CCn1c(-c2cccc(OC)c2OC)n[nH]c1=S	9	-2	22	0
C=C1[C@@H](O)[C@H](Cc2ccccc2)N(Cc2ccccc2Br)S1(=O)=O	9	47	-23*	4
SMILES	EWS-Fli inh	LGR2 inh	Ecoli rRNA inh	E-sel inducer
CSc1ccccc1NC(=O)CN1CCCCC1	-5	x	7	x
CCCC[C@@H]1CNCCN1CCc1cccc2ccccc12	16	-5	-20*	0
COCCOC(=O)c1c(C)oc2ccc(NS(=O)(=O)c3cccs3)cc12	-2	-18	-24	x
O=C(c1cc(Cl)ccc1[N+](=O)[O-])n1cnc2ccccc21	58*	-18	12	0
C[C@@H]1CN([C@@H](C)CO)C(=O)c2cc(NC(=O)C3CCCCC3)ccc2O[C@@H](C)CCCCO[C@@H]1CN(C)S(=O)(=O)c1cn(C)cn1	-2	3	-2	0
CN(C)c1ccc(Nc2nc(N)c3ccccc3n2)cc1	77*	89*	16	0
CC(C)NC(=O)N(C)C[C@H]1Oc2ccc(NS(=O)(=O)c3ccc(Cl)cc3)cc2CC(=O)N([C@H](C)CO)C[C@H]1C	3	-3	4	6
COc1ccc(C(=O)NC2CCCCCC2)cc1S(=O)(=O)N1CCCC1	3	7	0	0
N=C(N)c1ccc(N=Nc2c(O)ccc3c2[nH]c2ccccc23)cc1	44	-5	-30*	0
Cc1ccc(S(=O)(=O)NC(=O)C2(C)CCN2C(=O)CCc2ccc(Cl)cc2Cl)cc1 (stereo unspecified)	1	25	-16	0
CC(C)[C@@H]1C(=O)N[C@H](c2ccc3c(c2)OCO3)CC=CC[C@@H](C)Oc2ccccc2C(=O)N1C (mixture of isomers)	x	x	-19	x
O=C(COc1ccccc1[N+](=O)[O-])Nc1ccc(N2CCN(C(=O)c3cccs3)CC2)cc1	-8	75*	13	x
CCOc1ccc(C2CC=C(C(C)=O)CN2S(=O)(=O)c2ccc(C)cc2)cc1 (stereo unspecified)	4	x	x	1
C[C@H](CO)N1C[C@H](C)[C@H](CN(C)S(=O)(=O)c2cccs2)Oc2ccc(NC(=O)Nc3ccc(C(F)(F)F)cc3)cc2CC1=O	56*	9	4	6
O=C(C[C@H]1CC[C@@H]2[C@H](COC[C@@H](O)CN2Cc2ccc(Cl)cc2)O1)NCCc1ccccc1	-4	7	-21*!	0
Nc1[nH]c(C(=O)c2ccccc2)c(-c2ccccc2Cl)c1C(=O)c1ccccc1	8	7	-27*	0
O=C(O)c1cccc(-c2ccc(/C=N/Nc3ccc([N+](=O)[O-])cc3)o2)c1	-8	-2	-38*	0
COc1cnc(-c2ccccn2)[nH]c1=O	-12	8	x	0
CC(C)[C@H](CO)N(Cc1cccc(F)c1)c1nc(Nc2cccc(Cl)c2)c2ncn(C(C)C)c2n1	-8	x	10	0
O=C(c1ccc(Cl)cc1)c1cc([N+](=O)[O-])ccc1N1CCOCC1	59*	-18	-8	-1
O=C(COC(=O)c1cc(=O)[nH]c2ccccc12)Nc1cccc(S(=O)(=O)N2CCOCC2)c1	4	7	-17*	0
N/C(=N\OC(=O)c1ccc(Cl)cc1Cl)c1ccccn1	x	93*	x	x
O=C(c1ccccc1)N1CC(=O)N2[C@H](CO)[C@H](c3ccc(/C=C/c4ccccc4)cc3)[C@H]2C1	x	x	-36	x
C/C=C/c1cnc2c(c1)C(=O)N([C@H](C)CO)C[C@@H](C)[C@@H](CN(C)Cc1cccc(C(=O)O)c1)O2	17	-5	2	0
C[C@@H]1CCCCO[C@H](CN(C)C(=O)NC2CCCCC2)[C@@H](C)CN([C@H](C)CO)C(=O)c2cc(NS(=O)(=O)c3cn(C)cn3)ccc2O1	x	13	3	-1
C[C@@H]1CN([C@@H](C)CO)C(=O)c2cc(-c3ccc(F)cc3)cnc2O[C@@H]1CN(C)C(=O)NC1CCCC1	-1	-4	3	0
COCC(=O)Nc1ccc2c(c1)C(=O)N(C)[C@H]1CC[C@@H](CC(=O)NCC3CC3)O[C@@H]1CO2	-1	-13	5	0
O=c1oc(-c2ccccc2NS(=O)(=O)c2ccc(F)cc2)nc2ccccc12	8	1	-32*	0
O=C(Nc1cc([N+](=O)[O-])ccc1N1CCCC1)c1ccccc1	8	5	-26*	x
O=C(Cn1ncc(Cl)c(Cl)c1=O)N1CCOCC1	48	100*	17	0

Screens: PubChem, Broad Institute
